Among the data in ChEMBL document CHEMBL4052618, “Design, synthesis, SAR discussion, in vitro and in vivo evaluation of novel selective EGFR modulator to inhibit L858R/T790M double mutants” (Eur J Med Chem, 2017) are IC50, MRT and inhibition values, retold here.

Molecules are shown by their SMILES.

The target in series [1] is Epidermal growth factor receptor (Homo sapiens, UniProt P00533, L858R). Put plainly: Inhibition of human recombinant cytoplasmic GST-tagged EGFR L858R mutant expressed in baculovirus using TK-substrate-biotin preincubated for 15 mins followed by substrate addition measured after 60 mins by FRET-based Z'-Lyte assay.
For the next series, the system named is A-431. Put plainly: Antiproliferative activity against human A431 cells harboring wild-type EGFR. It is filed as functional, cell-based.
Series [2] is described as follows: MRT in Sprague-Dawley rat at 1 mg/kg, iv by LC-MS/MS analysis. It is filed as ADME, organism-based. As to conditions: in vivo. Put shortly:
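Male Sprague-Dawley rats (200-240 g) received 1 mg/kg by tail-vein injection in 2% DMSO, 20% PEG400 and 78% buffered saline, or 10 mg/kg by oral gavage in 0.5% methylcellulose. Orbital sinus blood was drawn into heparinized tubes at 2, 5, 15 and 30 min and at 1, 2, 4, 8, 12 and 24 h, then centrifuged. Plasma was measured by LC/MS/MS in SRM mode, with non-compartmental analysis.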

The target of series [3] is AMP-activated protein kinase (AMPK) alpha-1/beta-1/gamma-1 (Homo sapiens) (UniProt P54619+Q9Y478+Q13131). Put plainly: Inhibition of AMPK A1/B1/G1 (unknown origin) at 1 uM relative to control. It is filed as protein-complex assay.
For series [4], the target named is Cytoplasmic tyrosine-protein kinase BMX (Homo sapiens) (UniProt P51813). Put plainly: Inhibition of BMX (unknown origin) at 1 uM relative to control.
Series [5] deals with Mitogen-activated protein kinase kinase kinase 9 (Homo sapiens) (UniProt P80192). In words: Inhibition of MAP3K9 (unknown origin) at 1 uM relative to control.
Sequence of Mitogen-activated protein kinase kinase kinase 9 (Homo sapiens) (P80192 whole entry, looked up): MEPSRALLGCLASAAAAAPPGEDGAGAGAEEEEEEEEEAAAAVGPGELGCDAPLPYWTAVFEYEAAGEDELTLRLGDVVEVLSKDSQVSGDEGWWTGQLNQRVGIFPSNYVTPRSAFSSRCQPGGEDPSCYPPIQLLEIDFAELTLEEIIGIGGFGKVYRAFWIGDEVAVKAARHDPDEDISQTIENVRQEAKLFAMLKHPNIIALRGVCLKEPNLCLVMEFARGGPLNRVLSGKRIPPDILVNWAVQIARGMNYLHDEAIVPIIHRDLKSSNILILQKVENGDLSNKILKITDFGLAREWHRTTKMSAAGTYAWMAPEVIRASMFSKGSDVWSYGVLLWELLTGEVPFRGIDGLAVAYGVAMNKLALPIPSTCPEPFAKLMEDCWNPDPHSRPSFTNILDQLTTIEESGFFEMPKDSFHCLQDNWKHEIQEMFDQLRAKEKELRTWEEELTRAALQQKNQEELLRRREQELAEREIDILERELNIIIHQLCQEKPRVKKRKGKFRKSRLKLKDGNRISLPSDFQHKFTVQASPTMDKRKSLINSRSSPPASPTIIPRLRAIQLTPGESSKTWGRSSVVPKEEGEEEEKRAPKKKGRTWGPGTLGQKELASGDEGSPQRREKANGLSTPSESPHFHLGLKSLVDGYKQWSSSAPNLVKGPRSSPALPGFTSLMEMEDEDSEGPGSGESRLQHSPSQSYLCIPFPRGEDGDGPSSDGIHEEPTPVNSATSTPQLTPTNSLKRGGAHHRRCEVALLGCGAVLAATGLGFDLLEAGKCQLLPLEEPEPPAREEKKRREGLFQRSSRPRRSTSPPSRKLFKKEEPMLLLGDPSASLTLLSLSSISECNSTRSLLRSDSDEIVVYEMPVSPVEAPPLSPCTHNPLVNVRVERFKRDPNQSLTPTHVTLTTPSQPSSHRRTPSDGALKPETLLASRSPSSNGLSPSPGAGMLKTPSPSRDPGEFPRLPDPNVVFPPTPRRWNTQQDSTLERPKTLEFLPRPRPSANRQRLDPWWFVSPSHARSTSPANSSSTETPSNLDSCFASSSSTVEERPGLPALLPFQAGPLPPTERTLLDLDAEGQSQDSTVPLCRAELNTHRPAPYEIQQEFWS

Sequence of Epidermal growth factor receptor (P00533 25-1210 L858R limits assumed): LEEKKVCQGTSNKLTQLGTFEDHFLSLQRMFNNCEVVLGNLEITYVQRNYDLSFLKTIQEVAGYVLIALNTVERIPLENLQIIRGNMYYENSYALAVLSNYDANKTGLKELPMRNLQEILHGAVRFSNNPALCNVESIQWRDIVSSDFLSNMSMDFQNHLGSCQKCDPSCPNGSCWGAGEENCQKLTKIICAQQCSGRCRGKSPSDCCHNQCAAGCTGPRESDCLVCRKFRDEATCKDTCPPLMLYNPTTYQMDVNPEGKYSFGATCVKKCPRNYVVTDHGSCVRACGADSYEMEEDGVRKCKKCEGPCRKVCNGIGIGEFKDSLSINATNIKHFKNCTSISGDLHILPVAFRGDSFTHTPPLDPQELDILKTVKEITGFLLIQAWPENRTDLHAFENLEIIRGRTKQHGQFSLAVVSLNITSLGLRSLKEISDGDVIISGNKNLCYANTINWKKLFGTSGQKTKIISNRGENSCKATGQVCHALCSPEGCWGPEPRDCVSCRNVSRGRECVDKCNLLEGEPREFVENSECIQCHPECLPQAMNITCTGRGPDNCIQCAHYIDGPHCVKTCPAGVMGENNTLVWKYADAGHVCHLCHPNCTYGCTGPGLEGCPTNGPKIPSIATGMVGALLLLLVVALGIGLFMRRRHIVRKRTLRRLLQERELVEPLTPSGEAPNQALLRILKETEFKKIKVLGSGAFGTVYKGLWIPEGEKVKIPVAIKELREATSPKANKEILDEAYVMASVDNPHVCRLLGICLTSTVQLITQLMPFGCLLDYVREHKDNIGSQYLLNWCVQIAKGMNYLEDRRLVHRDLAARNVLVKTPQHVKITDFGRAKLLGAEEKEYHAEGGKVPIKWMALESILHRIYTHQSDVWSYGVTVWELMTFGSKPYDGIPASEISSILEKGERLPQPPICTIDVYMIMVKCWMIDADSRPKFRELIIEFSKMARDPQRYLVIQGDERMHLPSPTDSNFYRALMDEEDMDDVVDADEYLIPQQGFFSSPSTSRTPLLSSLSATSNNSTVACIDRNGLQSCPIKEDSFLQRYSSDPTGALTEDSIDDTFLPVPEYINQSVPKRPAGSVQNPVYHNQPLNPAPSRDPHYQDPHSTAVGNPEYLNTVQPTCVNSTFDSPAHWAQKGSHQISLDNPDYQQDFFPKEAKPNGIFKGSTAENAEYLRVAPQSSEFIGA
Sequence of Cytoplasmic tyrosine-protein kinase BMX (Homo sapiens) (P51813 whole entry): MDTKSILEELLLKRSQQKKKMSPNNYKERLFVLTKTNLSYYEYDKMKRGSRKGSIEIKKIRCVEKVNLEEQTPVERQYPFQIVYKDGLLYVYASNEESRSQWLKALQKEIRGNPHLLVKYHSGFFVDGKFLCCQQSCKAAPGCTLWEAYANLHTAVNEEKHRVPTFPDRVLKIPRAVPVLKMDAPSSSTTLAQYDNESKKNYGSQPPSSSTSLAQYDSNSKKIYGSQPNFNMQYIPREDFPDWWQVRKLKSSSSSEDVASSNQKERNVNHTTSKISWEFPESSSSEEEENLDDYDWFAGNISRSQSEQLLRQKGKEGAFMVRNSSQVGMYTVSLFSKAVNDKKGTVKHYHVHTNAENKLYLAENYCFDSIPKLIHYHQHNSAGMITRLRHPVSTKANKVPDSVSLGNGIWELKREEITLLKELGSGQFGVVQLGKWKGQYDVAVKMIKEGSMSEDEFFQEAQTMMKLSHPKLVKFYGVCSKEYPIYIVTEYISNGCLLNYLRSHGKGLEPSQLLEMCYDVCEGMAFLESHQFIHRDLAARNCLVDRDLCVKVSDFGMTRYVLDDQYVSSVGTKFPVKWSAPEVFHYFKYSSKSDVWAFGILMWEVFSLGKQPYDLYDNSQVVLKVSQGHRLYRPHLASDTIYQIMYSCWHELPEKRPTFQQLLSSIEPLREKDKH
Sequence of AMP-activated protein kinase (AMPK) alpha-1/beta-1/gamma-1 (Homo sapiens) (P54619 whole entry): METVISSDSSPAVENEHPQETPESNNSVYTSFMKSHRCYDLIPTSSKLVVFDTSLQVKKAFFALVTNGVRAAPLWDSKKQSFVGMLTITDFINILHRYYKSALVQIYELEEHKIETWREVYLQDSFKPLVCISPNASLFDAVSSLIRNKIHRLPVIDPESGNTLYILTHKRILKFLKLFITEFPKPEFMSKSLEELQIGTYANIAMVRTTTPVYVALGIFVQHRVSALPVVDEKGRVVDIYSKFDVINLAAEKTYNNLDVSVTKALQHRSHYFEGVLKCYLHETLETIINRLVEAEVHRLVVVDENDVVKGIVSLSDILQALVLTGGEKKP
Sequence of AMP-activated protein kinase (AMPK) alpha-1/beta-1/gamma-1 (Homo sapiens) (Q13131 whole entry partner): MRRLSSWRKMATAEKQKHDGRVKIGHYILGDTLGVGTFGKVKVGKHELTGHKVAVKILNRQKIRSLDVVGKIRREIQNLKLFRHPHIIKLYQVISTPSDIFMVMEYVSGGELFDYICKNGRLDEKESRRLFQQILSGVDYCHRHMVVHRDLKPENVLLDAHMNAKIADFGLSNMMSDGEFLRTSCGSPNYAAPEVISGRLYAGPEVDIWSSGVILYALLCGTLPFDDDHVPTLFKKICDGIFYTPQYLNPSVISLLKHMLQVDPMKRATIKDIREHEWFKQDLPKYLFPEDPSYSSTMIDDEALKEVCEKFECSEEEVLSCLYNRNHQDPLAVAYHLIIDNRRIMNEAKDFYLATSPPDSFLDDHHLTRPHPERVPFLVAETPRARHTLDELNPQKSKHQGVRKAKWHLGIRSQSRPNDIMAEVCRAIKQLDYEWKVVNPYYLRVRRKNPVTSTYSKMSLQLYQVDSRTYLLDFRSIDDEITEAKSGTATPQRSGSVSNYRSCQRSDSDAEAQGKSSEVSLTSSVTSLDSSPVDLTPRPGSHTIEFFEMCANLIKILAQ
Sequence of AMP-activated protein kinase (AMPK) alpha-1/beta-1/gamma-1 (Homo sapiens) (Q9Y478 2-270 partner limits assumed): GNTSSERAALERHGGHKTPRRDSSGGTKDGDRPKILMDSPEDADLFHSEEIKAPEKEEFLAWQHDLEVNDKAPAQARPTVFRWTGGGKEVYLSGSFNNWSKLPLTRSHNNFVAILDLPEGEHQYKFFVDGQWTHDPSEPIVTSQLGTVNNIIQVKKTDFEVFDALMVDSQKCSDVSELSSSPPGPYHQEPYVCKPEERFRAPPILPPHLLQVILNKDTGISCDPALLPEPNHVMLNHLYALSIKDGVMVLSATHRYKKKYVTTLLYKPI

For the compound `C=CC(=O)Nc1cc(Nc2nccc(-c3cn4c5c(cccc35)CCC4)n2)c(OC)cc1N(C)CCN(C)C`, the figures for the IC50 (in series [1]; with A-431) were 5.3 to 6 nM and 870 nM, respectively. The mean residence time (MRT) in series [2] came out at 4.7 h. In addition, the inhibition in series [3] came to 7%; in series [4], 80%; in series [5], 87%.

One may read the IC50 as the concentration that inhibits the measured activity by half. The term MRT denotes the average time that molecules of a dose stay in the body. What is called inhibition is the share of the control response that was lost under treatment. Low values mean little suppression, high ones strong suppression.
